Scp1 inh – inhibitors of human Scp-1 phosphatase | Q9GZU7 | Recombinant Scp1, phosphopeptide, malachite green phosphate absorbance | inhibition, % at 20 µM | 0.88% of 340,000 active;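 active = inhibition above about 50% at 20 µM, limit read from the data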
Target sequence (Q9GZU7 76-261 limits assumed): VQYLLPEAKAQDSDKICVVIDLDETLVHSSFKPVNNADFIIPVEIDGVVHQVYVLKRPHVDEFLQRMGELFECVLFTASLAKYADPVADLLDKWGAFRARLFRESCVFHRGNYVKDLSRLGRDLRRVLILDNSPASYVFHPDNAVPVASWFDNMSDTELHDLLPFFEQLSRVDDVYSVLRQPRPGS
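Test system – truncated SCP-1 phosphatase (76-261aa) · Reagent – Phosphorylated 17-residue peptide substrate · Incubation – 45 min room-temperature reaction, 5 min colour, 30 min stabiliser · Detection – colorimetric phosphate reagent with accelerator and stabiliser, absorbance at 630 nm · Measure – % inhibition at 20 µM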
DNMT1 inh – DNMT1 (human) enzyme inhibition; P26358; DNMT1 molecular beacon, Hinp1I cleavage, fluorescence; inhibition (reported as % activation of signal), % at 10 µM; 0.83% of 360,000 active; AID 588458; in the data active = inhibition above about 50%
NadD block – blocks S. aureus nicotinate mononucleotide adenylyltransferase | purified NadD enzyme, colorimetric absorbance read-out | inhibition, % at 20 µM | 0.78% of 360,000 active | AID 602399; in the data active = inhibition above about 26%
SUMO1 PPI mod – alters human SUMO1 binding to SIM partners; inhibition, % at 20 µM; SUMO1 binding to a labelled peptide, TR-FRET, 1 h; 0.33% of 360,000 active; in the data active = inhibition above about 37%
Target sequence (P63165 whole entry, looked up): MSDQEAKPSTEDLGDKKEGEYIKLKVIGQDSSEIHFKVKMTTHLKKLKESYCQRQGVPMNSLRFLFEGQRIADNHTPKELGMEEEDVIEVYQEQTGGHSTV
LMPTP inh – blocks human LMPTP phosphatase; inhibition, % at 20 µM; P24666; recombinant LMPTP-A, OMFP fluorogenic substrate, fluorescence intensity; 0.22% of 360,000 active;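 active = compounds that cut the enzyme signal by at least half of the control window in the single-dose screen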
Target sequence (P24666 whole entry, looked up): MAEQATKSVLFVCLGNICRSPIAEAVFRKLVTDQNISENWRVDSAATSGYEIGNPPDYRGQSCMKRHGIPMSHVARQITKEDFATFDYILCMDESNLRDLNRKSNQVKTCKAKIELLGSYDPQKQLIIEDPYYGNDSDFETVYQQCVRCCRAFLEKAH
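Material: LMPTP-A; amount: 0.625 nM enzyme; doses: single 20 µM dose; times: reaction 50 min, room temperature, dark; technique: fluorescence intensity of OMFP turnover product; benchmarks: no-enzyme and uninhibited controls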
STEP inh – inhibitors of human striatal-enriched phosphatase STEP; P54829; recombinant STEP, OMFP fluorogenic substrate, fluorescence; inhibition, % at 20 µM; 0.25% of 360,000 active;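 active = inhibition at 20 µM, scaled per plate between control wells, above about 37%, limit read from the data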
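System: STEP phosphatase, cell-free reaction; Buffer or medium: Bis-Tris pH 6.0 buffer with DTT, detergent; Incubation: 20 min at room temperature, dark; Measured by: fluorescence, 480/540 nm.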
Beacon interf DR – counter-screen for DNMT1 inhibitors: spectral interference, dose response; shares compounds with DNMT1 inh; molecular beacon fluorescence; IC50, µM; 200 tested, under 10 active; AID 602382
DNMT1 confirm – DNMT1 inhibition confirmation, single concentration; shares compounds with DNMT1 inh; inhibition, % at 10 µM; DNMT1 molecular beacon HinP1I cleavage, fluorescence; 8% of 2,300 active;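 active = average inhibition of at least 30% in the single-concentration confirmation test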
DNMT1 interf – beacon fluorescence artifact counter-screen; activation (fluorescence interference), % at 10 µM; 1% of 2,300 active; AID 602387; shares compounds with DNMT1 inh; DNMT1 molecular beacon spectral interference counterscreen, fluorescence 485/520;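 active = activation of at least 30% at 10 µM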;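 note: DNMT1 catalytic domain with a HinP1I cleavage step and a FAM/dabcyl DNA beacon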
STEP conf – confirmation of human STEP phosphatase inhibitors. shares compounds with STEP inh. 32% of 520 active. inhibition, % at 20 µM. AID 623866. recombinant STEP, OMFP fluorogenic substrate, fluorescence
Of the large screens only hits and unclear results are named; the others gave an inactive call (follow-up assays come after a bar, where shown). An excerpt weighted towards active compounds, which were near 2.4% of everything screened. Unless noted, the rule behind the calls is not given here.

Cn1nnc(NCc2cc(Br)ccc2OCc2ccccc2F)n1	DNMT1 inh 77, STEP inh 66 | DNMT1 confirm inactive | DNMT1 interf inactive | STEP conf inactive
COC(=O)c1ccccc1NC(=O)C/C(C)=N/NC(=O)CC#N	none
Cc1nnc2sc(-c3ccc(NC(=O)c4ccc(-c5ccc(Cl)cc5Cl)o4)cc3)nn12	DNMT1 inh 65, LMPTP inh 56, STEP inh 95 | DNMT1 confirm inactive | DNMT1 interf inactive | STEP conf 60
CCNc1nc(NCC)nc(C(=O)NN)n1	DNMT1 inh 91 | DNMT1 confirm inactive | DNMT1 interf inactive
Cc1ccc(-c2cc(C(=O)N/N=C/c3ccccc3)n[nH]2)o1	none
COc1ccc(NC(=O)COc2ccc3c(C)cc(=O)oc3c2)cc1S(=O)(=O)N1CCCCC1	DNMT1 inh 62.9 | DNMT1 confirm inactive | DNMT1 interf inactive
COc1ccc(NC(=O)c2cccc(Oc3ccc([N+](=O)[O-])cc3Cl)c2)cc1	none
CCN(CC)C(=O)[C@H]1CC(CC(=O)NCCCN(C)C)C(=O)N2CCc3c([nH]c4ccc(OC)cc34)[C@]12C (stereo partly specified)	none
O=C(CNC(=O)/C=C/c1ccco1)N=Nc1c(O)[nH]c2ccccc12	Scp1 inh 93, DNMT1 inh 93, NadD block 34, SUMO1 PPI mod 105, LMPTP inh 72, STEP inh 98 | Beacon interf DR inactive | DNMT1 confirm 82 | DNMT1 interf inactive
Cc1cc(C)c(C(=O)O)c(Cl)n1	none
O=C(CSc1nc2ccccc2c(=O)n1CCCN1CCOCC1)NCCc1ccccc1	none
COc1ccc(-c2ccc(NC(=O)c3ccc(Br)o3)cc2)nn1	DNMT1 inh 56, LMPTP inh 54, STEP inh 42 | DNMT1 confirm inactive | DNMT1 interf inactive | STEP conf 33
COc1ccccc1NC(=O)c1ccc2c(c1)C(=O)N(Cc1ccco1)C2=O	none
O=C(O)CCCCN1C(=O)/C(=C\c2ccc(OCc3ccccc3)c(OCc3ccccc3)c2)SC1=S	DNMT1 inh 81 | DNMT1 confirm inactive | DNMT1 interf inactive
CCOC(=O)C1=C(C)N=c2s/c(=C/c3ccc(OCC(=O)O)c(OC)c3)c(=O)n2C1c1ccc(Cl)cc1 (stereo unspecified)	Scp1 inh 51, DNMT1 inh 58 | Beacon interf DR inactive | DNMT1 confirm 59 | DNMT1 interf inactive
O=C(/C=C/c1ccccc1)Nc1scc(-c2ccccc2)c1C(=O)O	none
Cc1ccc(S(=O)(=O)Nn2c(C)nnc2-n2nc(C)cc2C)cc1	none
CC1=NN(c2nc(N)nc(/C(C#N)=C/c3ccc([N+](=O)[O-])o3)n2)C(C)(C)C1	Scp1 inh 64, DNMT1 inh 54 | DNMT1 confirm inactive | DNMT1 interf inactive
Cc1ccc(NC(=O)c2ccc3nc(N4CCOCC4)sc3c2)c(Cl)c1	DNMT1 inh 53, STEP inh 84 | DNMT1 confirm inactive | DNMT1 interf inactive | STEP conf 54
COc1ccccc1-c1csc(-n2ncc(C#N)c2N)n1	DNMT1 inh 76, SUMO1 PPI mod 95, STEP inh 61 (no result: Scp1 inh) | DNMT1 confirm inactive | DNMT1 interf inactive | STEP conf inactive
CCOC(=O)/C=c1\s/c(=C\c2ccc3cc(OC)ccc3c2)c(=O)n1CC(=O)NCC1CCCO1 (stereo unspecified)	DNMT1 inh 58 | DNMT1 confirm inactive | DNMT1 interf inactive
